From ChEMBL document CHEMBL4346684, “Synthesis and structure-bactericidal activity relationships of non-ketolides: 9-Oxime clarithromycin 11,12-cyclic carbonate featured with three-to eight-atom-length spacers at 3-OH” (Eur J Med Chem, 2019)
≈ marks a conversion by molar mass, not a printed value. Calls of active or inactive are those of the source. The calls are words filed in the database; no cut-off is given here.

Tests used:
[1] = Tmax in Sprague-Dawley rat at 20 mg/kg, po administered as single dose measured for 0.25 to 24 hrs by LC-MS/MS analysis; assay type: ADME, organism-based; details: in vivo
In short: (§1)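 Male SD rats (2-3 per compound) given a single oral 20 mg/kg dose in saline with 1% DMF/20% hydroxypropyl-β-cyclodextrin (w/v). Blood drawn at 0.25, 0.5, 1, 2, 4, 6, 8 and 24 h, centrifuged 2500 g, 5 min, 4 °C; drug quantified by LC-MS/MS. Noncompartmental parameters calculated (AUC0-t, AUCinf, CL, t1/2, MRT, Cmax, Tmax); mean ± s.d.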

Staphylococcus aureus [2] = experiment: Antimicrobial activity against inducibly erythromycin-resistant and methicillin resistant Staphylococcus aureus PU32 expressing i-ermA incubated in CAMHB medium for 20 hrs by two-fold microbroth dilution method; assay type: functional; details: PU32, 20 h
In short: (§2)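 Purified fresh Staphylococcus isolate at about 5×10^5 CFU/ml final in CAMHB, 35 °C for 20 h. Each run included ATCC strains and reference antibiotics as QC, plus an antibiotic-free growth control.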

[3] = MRT in Sprague-Dawley rat at 20 mg/kg, po administered as single dose measured for 0.25 to 24 hrs by LC-MS/MS analysis; assay type: ADME, organism-based; details: in vivo; in short: as §1
Streptococcus pneumoniae [4] = experiment: Bactericidal activity against erythromycin-susceptible Streptococcus pneumoniae ATCC 49619 incubated at >1XMIC incubated for 1 to 24 hrs by broth dilution method; assay type: functional, organism-based
In short: (§3)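 Samples taken at 1, 2, 4, 6, 8, 12, 24 h, diluted and plated, colonies counted after 20-24 h at 35 °C; log CFU plotted against time. Detection limit 300 CFU/mL.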

Cytochrome P450 3A4 = Cytochrome P450 3A4 (Homo sapiens, UniProt P08684); experiment: Inhibition of CYP3A4 in human liver microsomes using midazolam as substrate incubated for 10 mins after substrate addition by HPLC analysis; assay type: ADME
In short: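 Human liver microsome CYP3A4 (0.03 mg/mL final), midazolam 5.00 μM final, 0.1 M potassium phosphate pH 7.4 with MgCl2, preincubated 37 °C 5 min. Test compound 0-25.00 μM (ketoconazole 0-0.25 μM as reference) and NADPH 1.5 mM final added; 10 min at 37 °C. Metabolite/internal-standard peak-area ratio measured by UPLC-MS/MS; IC50 fitted.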

Staphylococcus aureus [5] = experiment: Bactericidal activity against inducibly erythromycin-resistant and methicillin resistant Staphylococcus aureus PU32 expressing i-ermA assessed as reduction in colony formation incubated in CAMHB medium for 20 hrs followed by 24 hrs subculturing in the medium without test compound; assay type: functional
Streptococcus pneumoniae [6] = experiment: Ratio of MBC to MIC for mef-encoded erythromycin resistant Streptococcus pneumoniae PU09; assay type: functional
[7] = AUCinfinity in Sprague-Dawley rat at 20 mg/kg, po administered as single dose measured for 0.25 to 24 hrs by LC-MS/MS analysis; assay type: ADME, organism-based; design: dose 20 mg/kg, time infinity, route oral; details: in vivo; in short: as §1
Streptococcus pneumoniae [8] = experiment: Bactericidal activity against mef-encoded erythromycin resistant Streptococcus pneumoniae PU09 assessed as reduction in colony formation incubated in CAMHB medium for 20 to 24 hrs followed by 24 hrs subculturing in the medium without test compound; assay type: functional
[9] = Clearance in Sprague-Dawley rat at 20 mg/kg, po administered as single dose measured for 0.25 to 24 hrs by LC-MS/MS analysis; assay type: ADME, organism-based; details: in vivo; in short: as §1
Haemophilus influenzae [10] = experiment: Ratio of MBC to MIC for azithromycin-susceptible Haemophilus influenzae ATCC 49247; assay type: functional
Rattus norvegicus [11] = experiment: Ratio of telithromycin clearance to compound clearance in Sprague-Dawley rat at 20 mg/kg, po administered as single dose measured for 0.25 to 24 hrs by LC-MS/MS analysis; assay type: ADME, organism-based; details: in vivo
Streptococcus pneumoniae [12] = experiment: Ratio of clarithromycin MBC to compound MBC for mef-encoded erythromycin resistant Streptococcus pneumoniae PU09; assay type: functional
Streptococcus pyogenes [13] = experiment: Bactericidal activity against inducibly erythromycin resistant Streptococcus pyogenes 01-968 expressing i-ermA assessed as reduction in colony formation incubated in CAMHB medium for 20 to 24 hrs followed by 24 hrs subculturing in the medium without test compound; assay type: functional
Streptococcus pneumoniae [14] = experiment: Bactericidal activity against erythromycin-susceptible Streptococcus pneumoniae ATCC 49619 assessed as reduction in colony formation incubated in CAMHB medium for 20 to 24 hrs followed by 24 hrs subculturing in the medium without test compound; assay type: functional
Rattus norvegicus [15] = experiment: Ratio of telithromycin half life to compound half life in Sprague-Dawley rat at 20 mg/kg, po administered as single dose measured for 0.25 to 24 hrs by LC-MS/MS analysis; assay type: ADME, organism-based; details: in vivo
[16] = Ratio of telithromycin MRT to compound MRT in Sprague-Dawley rat at 20 mg/kg, po administered as single dose measured for 0.25 to 24 hrs by LC-MS/MS analysis; assay type: ADME, organism-based; details: in vivo
Staphylococcus aureus [17] = experiment: Ratio of MBC to MIC for inducibly erythromycin-resistant and methicillin resistant Staphylococcus aureus PU32 expressing i-ermA; assay type: functional
Staphylococcus aureus [18] = experiment: Ratio of clarithromycin MBC to compound MBC for inducibly erythromycin-resistant and methicillin resistant Staphylococcus aureus PU32 expressing i-ermA; assay type: functional
[19] = Cmax in Sprague-Dawley rat at 20 mg/kg, po administered as single dose measured for 0.25 to 24 hrs by LC-MS/MS analysis; assay type: ADME, organism-based; design: dose 20 mg/kg, route oral; details: in vivo; in short: as §1
Haemophilus influenzae [20] = experiment: Antimicrobial activity against azithromycin-susceptible Haemophilus influenzae ATCC 49247 incubated in HTM broth medium for 20 to 24 hrs by two-fold microbroth dilution method; assay type: functional
[21] = AUC (0 to t) in Sprague-Dawley rat at 20 mg/kg, po administered as single dose measured for 0.25 to 24 hrs by LC-MS/MS analysis; assay type: ADME, organism-based; design: time 0.25-24 hr, dose 20 mg/kg, route oral; details: in vivo; in short: as §1
Streptococcus pneumoniae [22] = experiment: Bactericidal activity against erythromycin-susceptible Streptococcus pneumoniae ATCC 49619 assessed as log reduction in bacterial CFU at 1XMIC incubated for 1 to 24 hrs by broth dilution method; assay type: functional; in short: as §3
Streptococcus pyogenes [23] = experiment: Ratio of clarithromycin MBC to compound MBC for inducibly erythromycin resistant Streptococcus pyogenes 01-968 expressing i-ermA; assay type: functional
Rattus norvegicus [24] = experiment: Ratio of telithromycin Cmax to compound Cmax in Sprague-Dawley rat at 20 mg/kg, po administered as single dose measured for 0.25 to 24 hrs by LC-MS/MS analysis; assay type: ADME, organism-based; details: in vivo
Streptococcus pyogenes [25] = experiment: Antimicrobial activity against inducibly erythromycin resistant Streptococcus pyogenes 01-968 expressing i-ermA incubated in CAMHB medium for 20 to 24 hrs by two-fold microbroth dilution method; assay type: functional
Rattus norvegicus [26] = experiment: Ratio of telithromycin Tmax to compound Tmax in Sprague-Dawley rat at 20 mg/kg, po administered as single dose measured for 0.25 to 24 hrs by LC-MS/MS analysis; assay type: ADME, organism-based; details: in vivo
Streptococcus pyogenes [27] = experiment: Ratio of MBC to MIC for inducibly erythromycin resistant Streptococcus pyogenes 01-968 expressing i-ermA; assay type: functional
Streptococcus pneumoniae [28] = experiment: Bactericidal activity against mef-encoded erythromycin resistant Streptococcus pneumoniae PU09 at 1 to 16xMIC incubated for 1 to 24 hrs by broth dilution method; assay type: functional, organism-based
In short: (§4)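 Samples were taken at 1, 2, 4, 6, 8, 12 and 24 h, diluted and subcultured at 35 °C for 20–24 h. Colonies were counted and log CFU plotted against time; detection limit 300 CFU/mL.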

Streptococcus pyogenes [29] = experiment: Bactericidal activity against inducibly erythromycin resistant Streptococcus pyogenes 01-968 expressing i-ermA assessed as log reduction in bacterial CFU at 1 to 16XMIC incubated for 24 hrs by broth dilution method; assay type: functional; in short: as §4
Streptococcus pneumoniae [30] = experiment: Ratio of MBC to MIC for erythromycin-susceptible Streptococcus pneumoniae ATCC 49619; assay type: functional
Streptococcus pyogenes [31] = experiment: Bactericidal activity against inducibly erythromycin resistant Streptococcus pyogenes 01-968 expressing i-ermA at 1 to 16XMIC incubated for 12 hrs by broth dilution method; assay type: functional, organism-based; in short: as §4
Rattus norvegicus [32] = experiment: Ratio of telithromycin AUC to compound AUC in Sprague-Dawley rat at 20 mg/kg, po administered as single dose measured for 0.25 to 24 hrs by LC-MS/MS analysis; assay type: ADME, organism-based; details: in vivo
[33] = Half life in Sprague-Dawley rat at 20 mg/kg, po administered as single dose measured for 0.25 to 24 hrs by LC-MS/MS analysis; assay type: ADME, organism-based; details: in vivo; in short: as §1
Haemophilus influenzae [34] = experiment: Bactericidal activity against azithromycin-susceptible Haemophilus influenzae ATCC 49247 assessed as reduction in colony formation incubated in HTM broth medium for 20 to 24 hrs followed by 24 hrs subculturing in the medium without test compound; assay type: functional
Staphylococcus aureus [35] = experiment: Antimicrobial activity against constitutively erythromycin resistant and methicillin resistant Staphylococcus aureus PU20 expressing c-ermC incubated in CAMHB medium for 20 hrs by two-fold microbroth dilution method; assay type: functional; details: PU20, 20 h; in short: as §2
Streptococcus pneumoniae [36] = experiment: Antimicrobial activity against mef-encoded erythromycin resistant Streptococcus pneumoniae PU09 incubated in CAMHB medium for 20 to 24 hrs by two-fold microbroth dilution method; assay type: functional
Streptococcus pneumoniae [37] = experiment: Antimicrobial activity against erythromycin-susceptible Streptococcus pneumoniae ATCC 49619 incubated in CAMHB medium for 20 to 24 hrs by two-fold microbroth dilution method; assay type: functional

Cytochrome P450 3A4, sequence (P08684 whole entry): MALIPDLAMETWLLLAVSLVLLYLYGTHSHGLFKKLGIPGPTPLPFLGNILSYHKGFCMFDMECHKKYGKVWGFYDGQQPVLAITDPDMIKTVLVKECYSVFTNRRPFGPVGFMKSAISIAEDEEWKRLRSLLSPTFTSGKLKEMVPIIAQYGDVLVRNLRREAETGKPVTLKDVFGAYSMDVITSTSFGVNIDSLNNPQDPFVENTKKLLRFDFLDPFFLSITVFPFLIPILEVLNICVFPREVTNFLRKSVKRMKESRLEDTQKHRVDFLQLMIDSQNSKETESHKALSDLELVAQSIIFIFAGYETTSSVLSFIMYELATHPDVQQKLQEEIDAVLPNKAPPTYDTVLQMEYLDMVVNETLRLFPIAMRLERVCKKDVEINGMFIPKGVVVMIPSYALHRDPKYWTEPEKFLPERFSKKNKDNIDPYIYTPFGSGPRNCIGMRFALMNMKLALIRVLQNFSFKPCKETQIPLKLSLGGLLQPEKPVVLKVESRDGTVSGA

Compound `CC[C@H]1OC(=O)[C@H](C)[C@@H](OC(=O)NCCCc2cccnc2)[C@H](C)[C@@H](O[C@@H]2O[C@H](C)C[C@H](N(C)C)[C@H]2O)[C@](C)(OC)C[C@@H](C)/C(=N\OC)[C@H](C)[C@H]2OC(=O)O[C@@]21C` has a Tmax [1] of 0.833 h, an MIC (Staphylococcus aureus [2]) of 8 µg/mL (≈ 9.91 µM) and an MRT [3] of 4.53 h. For the same compound, the Activity (Streptococcus pneumoniae [4]) was “Active”, the IC50 (Cytochrome P450 3A4) was 2500 nM and the MBC (Staphylococcus aureus [5]) was 16 µg/mL (≈ 19.8 µM). For the same compound, the Ratio (Streptococcus pneumoniae [6]) was 1, the AUC(0-inf) [7] was 6760 ng·h/mL and the MBC (Streptococcus pneumoniae [8]) was 0.5 µg/mL (≈ 0.62 µM). The CL/F [9] was 50.6 mL/min/kg, the Ratio (Haemophilus influenzae [10]) was 2 and the Ratio (Rattus norvegicus [11]) was 7. The Ratio (Streptococcus pneumoniae [12]) was 32, the MBC (Streptococcus pyogenes [13]) was 2 µg/mL (≈ 2.48 µM) and the MBC (Streptococcus pneumoniae [14]) was 0.125 µg/mL (≈ 0.155 µM). The Ratio (Rattus norvegicus [15]) was 2.4, the Ratio [16] was 1.4 and the Ratio (Staphylococcus aureus [17]) was 2. The Ratio (Staphylococcus aureus [18]) was 32, the Cmax [19] was 1030 ng/mL and the MIC (Haemophilus influenzae [20]) was 64 µg/mL (≈ 79.3 µM). It also gave an AUC(0-t) [21] of 6730 ng·h/mL, an Activity (Streptococcus pneumoniae [22]) of 2 log10CFU and a Ratio (Streptococcus pyogenes [23]) of 32. For the same compound, the Ratio (Rattus norvegicus [24]) was 5, the MIC (Streptococcus pyogenes [25]) was 0.25 µg/mL (≈ 0.31 µM) and the Ratio (Rattus norvegicus [26]) was 0.4. The Ratio (Streptococcus pyogenes [27]) was 8, the Activity (Streptococcus pneumoniae [28]) was “Active” and the Activity (Streptococcus pyogenes [29]) was “<=3 log10CFU”. For the same compound, the Ratio (Streptococcus pneumoniae [30]) was 2, the Activity (Streptococcus pyogenes [31]) was “Active” and the Ratio (Rattus norvegicus [32]) was 7. The half-life [33] was 2.94 h, the MBC (Haemophilus influenzae [34]) was 128 µg/mL (≈ 159 µM) and the MIC (Staphylococcus aureus [35]) was greater than 256 µg/mL. It also gave an MIC (Streptococcus pneumoniae [36]) of 0.5 µg/mL (≈ 0.62 µM) and an MIC (Streptococcus pneumoniae [37]) of 0.06 µg/mL (≈ 0.0743 µM).
